From PubChem BioAssay
The list is not random: actives were taken first. Their share in the collection is about 4.1%.
Cl transport mod: modulates chloride dependent transport by human KCC2; actives 2.2% (n = 190,000); B-score of Tl+ flux slope (higher = more flux/activation; lower = inhibition) at 10 µM; Q9H2X9; KCC2 cells, thallium flux FluoZin-2 fluorescence; AID 1456;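 active = thallium flux slope and its plate-corrected score both differing from the plate sample mean at a set confidence after two filtering rounds, in either direction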;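 note: slope of fluorescence scaled to starting intensity during 10 to 20 s after thallium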
Target sequence (Q9H2X9 whole entry, looked up): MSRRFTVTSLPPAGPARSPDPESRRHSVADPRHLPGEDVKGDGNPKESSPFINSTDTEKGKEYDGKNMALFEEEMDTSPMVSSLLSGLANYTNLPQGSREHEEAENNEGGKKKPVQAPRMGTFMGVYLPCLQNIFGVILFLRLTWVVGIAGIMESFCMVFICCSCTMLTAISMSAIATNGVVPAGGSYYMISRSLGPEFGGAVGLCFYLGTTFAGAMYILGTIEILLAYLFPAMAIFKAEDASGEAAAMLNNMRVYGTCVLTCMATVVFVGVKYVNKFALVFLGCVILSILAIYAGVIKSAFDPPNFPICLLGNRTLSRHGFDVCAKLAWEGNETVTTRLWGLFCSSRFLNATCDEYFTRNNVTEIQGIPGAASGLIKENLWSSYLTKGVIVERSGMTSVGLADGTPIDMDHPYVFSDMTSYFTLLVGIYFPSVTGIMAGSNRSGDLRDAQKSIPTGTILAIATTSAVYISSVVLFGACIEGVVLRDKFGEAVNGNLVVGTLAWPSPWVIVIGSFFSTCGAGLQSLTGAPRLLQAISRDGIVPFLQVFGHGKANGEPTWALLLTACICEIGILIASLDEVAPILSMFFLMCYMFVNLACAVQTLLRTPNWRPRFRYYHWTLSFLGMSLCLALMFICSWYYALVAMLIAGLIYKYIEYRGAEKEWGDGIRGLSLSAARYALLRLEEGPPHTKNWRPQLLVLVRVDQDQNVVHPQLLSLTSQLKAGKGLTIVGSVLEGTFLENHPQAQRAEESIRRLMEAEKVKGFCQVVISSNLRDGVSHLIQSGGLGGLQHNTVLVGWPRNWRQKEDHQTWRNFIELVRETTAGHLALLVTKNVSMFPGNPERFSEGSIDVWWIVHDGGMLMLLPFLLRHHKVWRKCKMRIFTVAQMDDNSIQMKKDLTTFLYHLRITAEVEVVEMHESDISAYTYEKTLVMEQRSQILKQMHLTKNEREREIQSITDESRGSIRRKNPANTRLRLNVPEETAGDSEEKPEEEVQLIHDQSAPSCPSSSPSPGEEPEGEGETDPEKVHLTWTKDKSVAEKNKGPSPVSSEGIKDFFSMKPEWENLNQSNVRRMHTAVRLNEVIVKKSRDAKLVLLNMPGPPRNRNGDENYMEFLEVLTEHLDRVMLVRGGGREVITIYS
KCNQ1 inh: blocks the human KCNQ1 potassium channel; AID 2642; CHO-K1 KCNQ1, FluxOR thallium flux fluorescence; active compounds read high; B-score at 10 µM; actives 1.3% (n = 310,000); P51787;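 active = compounds whose thallium flux B-score, printed positive for inhibition, exceeds three library SD while starting fluorescence stays within three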;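 note: channel opened by potassium depolarization with thallium stimulus after 20 min compound exposure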
KCNK9 inh: inhibitors of human KCNK9 two-pore domain potassium channel; actives 1.2% (n = 310,000); B-score at 10 µM; Q9NPC2; HEK293 KCNK9, FluxOR thallium flux fluorescence; active compounds read low;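 active = ratio B-score over 3 SD below the library mean, with starting fluorescence within 5 SD of its mean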;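 note: negative B-score means less thallium flux so channel inhibition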
KCNQ1 pot: potentiators or activators of human KCNQ1 potassium channel; B-score at 10 µM; CHO-K1 KCNQ1, thallium flux FluxOR fluorescence; active compounds read high; AID 2648; P51787; actives 0.35% (n = 310,000);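 active = fluorescence ratio B-score, a plate-corrected score, at least three library SD, with initial intensity B-score within 5 SD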
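Schedule – 37 °C overnight plating, 90-min dark dye load, 20-min compound pretreatment · System – stable KCNQ1 CHO-K1 line · Probe or stimulus – thallium- and potassium-containing depolarizing buffer · Measured by – kinetic FluxOR fluorescence, 10 s baseline plus 110 s post-stimulus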
hERG protect: hERG (human) protection from proarrhythmic block | actives 0.51% (n = 310,000) | AID 1511 | CHO-hERG, FluxOR thallium flux, dofetilide IC70 present | activation (rescue from dofetilide block), less the hit threshold, % at 10 µM;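 active = activation above the mean of controls blocked by dofetilide plus 5 SD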;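 note: thallium influx through hERG after potassium depolarization seen as dye fluorescence rise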
KCNK3 block: human KCNK3 channel inhibition, primary screen; O14649; CHO-KCNK3 thallium flux, FluxOR fluorescence; active compounds read low; B-score at 10 µM; actives 0.84% (n = 340,000); AID 602410;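 active = B-score under library mean minus 4 SD, starting fluorescence ratio at most library mean plus 5 SD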;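 note: more negative B-score means stronger inhibition of thallium flux through KCNK3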
KCNK9 inh conf: confirmation of human KCNK9 potassium channel inhibitors | inhibition, % at 10 µM | HEK293 KCNK9 cells, FluxOR thallium flux fluorescence | shares compounds with KCNK9 inh | actives 43% (n = 4,900);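 active = thallium signal inhibited by more than 5 SD of the compound-free buffer control wells, on both duplicate plates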;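 note: 0% = assay buffer control wells without compound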
Kir21 sel: mouse Kir2.1 off-target activity of KCNK9 modulators. actives 4% (n = 4,900). inhibition, % at 10 µM. Kir2.1 cells, FluxOR thallium flux fluorescence. shares compounds with KCNK9 inh. AID 492993;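 active = thallium signal drop more than 5 SD beyond the mean of the no-compound control wells, seen in both duplicate plates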;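 note: signal is fluorescence rise after thallium addition divided by baseline fluorescence; plate controls were assay buffer only for no effect and full block by chlorpromazine control for full effect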
KCNK9 uninduced: non-induced cell nonspecific activity of KCNK9 modulators; shares compounds with KCNK9 inh; non-induced KCNK9-HEK293, FluxOR thallium flux; inhibition, % at 10 µM; actives 40% (n = 4,900); AID 492997;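 active = thallium signal drop beyond 5 SD of the untreated control mean, on both duplicate plates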;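 note: plate controls were buffer only IC0 wells for no effect and SID17386958 at its maximal inhibitory level for full effect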
Numbers without * were called inactive; i = inactive; . = no result given.

SMILES	Cl transport mod	KCNQ1 inh	KCNK9 inh	KCNQ1 pot	hERG protect	KCNK3 block	KCNK9 inh conf	Kir21 sel	KCNK9 uninduced
Cc1ccc(N2C(=O)c3ccccc3C2Nc2ccc(S(=O)(=O)N3CCOCC3)cc2)nc1 (stereo not drawn)	0.73	i	i	i	-10	i	.	.	.
CC1CCC(CN2C(Nc3ccccc3)=NC[C@@H]2Cc2ccccc2)CC1 (stereo partly drawn)	.	.	.	.	.	i	.	.	.
CCC(SC1=NCCS1)C(=O)Nc1nnc(-c2ccccc2OC)s1 (stereo not drawn)	.	i	-10*	i	-7	i	30%*	i	34%*
CC(=O)c1cccc(NC(=O)C(Sc2ncnc3ccccc23)c2ccccc2)c1 (stereo not drawn)	-0.014	i	i	i	-13	i	.	.	.
CC(=O)Nc1nc2c(C)cc(NC(=O)C3CCCCC3)cc2s1	.	i	i	i	-6	i	.	.	.
CC(C)(C)n1nnnc1C(c1cccnc1)N(Cc1ccccc1)Cc1ccco1 (stereo not drawn)	-1.2	i	i	i	-8	i	.	.	.
c1ccc2sc(SCSc3nc4ccccc4s3)nc2c1	2.1	i	-13*	i	-9	i	72%*	i	38%*
CC1=NN(c2ccccc2)C(=O)/C1=C\c1ccc(Oc2ccc([N+](=O)[O-])cc2[N+](=O)[O-])cc1	-1.3	i	i	i	0	i	i	i	i
CC1CCc2c(sc3nn[nH]c(=O)c23)C1 (stereo not drawn)	-0.18	i	i	i	-10	i	.	.	.
CCOc1ccc2nc(N3CCCC(C(=O)NC4CCCC4)C3)sc2c1 (stereo not drawn)	.	i	i	i	-9	i	.	.	.
Cc1ccc(Cl)cc1Nc1nc(-c2sc(NC(=O)c3ccco3)nc2C)cs1	-0.31	i	-12*	i	-29	i	34%*	i	i
COc1ccc(NC(=O)CCSc2ccc(C)cc2)cc1S(=O)(=O)Nc1ccccc1Cl	-2.2	i	i	i	-6	i	i	i	i
CNc1cc(F)nc(F)n1	-0.66	i	i	i	-10	i	.	.	.
COc1ccc(C(=O)NC(=S)N2CC(C)OC(C)C2)cc1 (stereo not drawn)	3.3	i	i	i	-10	i	.	.	.
COc1ccccc1CNC(=O)c1cc(-c2ccccc2)nn1CC1CC(c2cccc([N+](=O)[O-])c2)=NO1 (stereo not drawn)	.	i	-8.7*	i	-8	i	44%*	i	30%*
O=C(c1ccco1)N1CCCC(N2CCN(c3cccc(C(F)(F)F)c3)CC2)C1 (stereo not drawn)	.	i	i	i	-18	i	i	i	i
COc1cccc(C(=O)N(Cc2nc(-c3cccc(C)c3)no2)C(C)C)c1OC	0.42	i	i	i	-12	i	i	i	i
Cc1cc(C)c(-n2nnnc2SC(C)C)c(C)c1	-0.8	i	-11*	i	-5	i	54%*	i	42%*
O=C(O)CC(c1cccc(O)c1)N1Cc2ccccc2C1=O (stereo not drawn)	.	i	i	i	-7	i	.	.	.
CCc1nc(N2CCC(C)CC2)c2oc3ccccc3c2n1	-0.43	i	-14*	i	-11	i	46%*	i	36%*
CCCCCCOC1(c2ccccc2)OC(=O)c2ccccc21 (stereo not drawn)	1.7	i	-15*	i	-14	i	79%*	i	50%*
O=C(N/N=C/c1ccccc1)c1ccc(OCc2ccccc2)cc1	0.2	i	i	i	-17	i	.	.	.
O=C(COc1cccc2c1CCNC2=O)Nc1ccc(F)cc1	.	i	i	i	-5	i	.	.	.
CCc1ccc2c(c1)C(=O)C(=O)N2CC(=O)Nc1ccc(NC(=O)c2ccccn2)cc1	0.32	i	i	i	-7	i	.	.	.
Oc1ccc(/C=N/n2c(COc3ccccc3)n[nH]c2=S)c(O)c1	.	i	-8.3*	i	-15	i	48%*	i	35%*
SMILES	Cl transport mod	KCNQ1 inh	KCNK9 inh	KCNQ1 pot	hERG protect	KCNK3 block	KCNK9 inh conf	Kir21 sel	KCNK9 uninduced
COc1ccc(Cl)cc1-c1n[nH]c(=S)o1	.	i	i	i	-7	i	.	.	.
CCOC(=O)Cc1cnc(NC(=O)CSc2nc(C)cc(C)n2)s1	0.23	i	i	i	-17	i	i	i	i
Cc1ccccc1C(=O)Nc1sc(C)c(C)c1C(=O)c1ccccc1	1.1	8*	i	i	-20	i	i	i	i
CC(=O)NNC(=S)Nc1cc(S(=O)(=O)N(C)C)ccc1C	1.2	i	i	i	0	i	.	.	.
N#C/C(=C/c1ccc(CNC(=O)C(=O)Nc2cc(Cl)cc(Cl)c2)o1)C(=O)NCc1cccnc1	-0.027	i	-10*	i	-8	i	i	i	i
COc1ccc(-c2nc(NC(=O)c3c(C)noc3C)sc2C)cc1	.	.	.	.	.	i	.	.	.
Cc1ccc(NC(=O)CN(C)Cc2cccs2)cc1Cl	.	i	-16*	i	-13	i	68%*	i	32%*
C=C1CC2C(=O)N(Cc3ccccc3)C(C(=O)OCC)(C(=O)OCC)C1N2C(=O)OC(C)(C)C (stereo not drawn)	.	i	-12*	i	-9	i	47%*	i	37%*
Cc1cccc(NC(=S)N2CCCC2)c1	.	i	i	i	-8	i	.	.	.
Cc1cccc2nc(CSc3nc4ccc([N+](=O)[O-])cc4[nH]3)cn12	-0.26	i	i	i	-3	i	.	.	.
Cc1cccc(C(=O)NN2C(=O)C3C(c4ccccc4)C=CC(c4ccccc4)C3C2=O)c1 (stereo not drawn)	-0.29	i	-13*	i	1	i	41%*	i	i
Cc1ccc(CSCCNC(=O)CCSc2ccccc2)cc1	.	i	i	i	-9	i	.	.	.
CC(C)OC(=O)c1cccc(C(=O)Nc2cccc(NC(=O)c3cccc(C(=O)OC(C)C)n3)n2)n1	-0.96	i	-13*	i	-13	i	64%*	i	i
Cc1ccccc1CC1(CO)CCCN(C(=O)c2cccc(Cl)c2)C1 (stereo not drawn)	0.65	i	i	i	-19	i	i	i	24%*
